In the library only some 1.8% were active in any assay of this set; here they are far more common.
DDE Tn6 FP inh – inhibitors of Tn6 peptide binding to fibrin DD(E), primary screen, biochemical, fluorescence polarization, human fibrin, Tn6 probe | Fibrin DD(E) TRITC-Tn6 fluorescence polarization displacement | 370,000 compounds, 0.21% hits | inhibition, % at 8.3 µM | AID 720509, 2013;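 active = inhibition above a per-campaign cutoff: mean of compounds within control limits plus 3 SD, cut at about 15% in these data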
mABHD4 FP – ABHD4 inhibitors, primary screen, biochemical, fluorescence polarization, mouse | (Lyso)-N-acylphosphatidylethanolamine lipase (Mus musculus), Q8VD66 | purified mABHD4, FP-Rh probe fluorescence polarization | inhibition, % at 8.92 µM | 370,000 compounds, 0.54% hits | AID 720543, 2013;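 active = inhibition exceeding the mean over every tested compound plus 3 SD, cut at about 30% in these data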
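Doses – 8.92 µM, single dose · Material – wild-type mouse ABHD4 protein · Replication – single well per compound (singlicate) · Measure – percent inhibition of probe binding, normalized to plate controls · Schedule – 45 min compound pre-incubation plus 60 min probe step, 25 °C · Detection – fluorescence polarization with parallel and perpendicular emission, 525/598 nm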
SIAE inh – human SIAE inhibitors, primary screen, biochemical, fluorescence polarization, FP-Rh probe, 1536-well HTS; Sialate O-acetylesterase (Homo sapiens), Q9HAT2; SIAE FP-Rh probe binding; inhibition, % at 9.66 µM; 370,000 compounds, 0.69% hits; AID 1053197, 2014;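 active = inhibition above a cutoff: mean of compounds within the control limits plus 3 SD of those, cut at about 17% in these data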
Target sequence (Q9HAT2 whole entry, looked up): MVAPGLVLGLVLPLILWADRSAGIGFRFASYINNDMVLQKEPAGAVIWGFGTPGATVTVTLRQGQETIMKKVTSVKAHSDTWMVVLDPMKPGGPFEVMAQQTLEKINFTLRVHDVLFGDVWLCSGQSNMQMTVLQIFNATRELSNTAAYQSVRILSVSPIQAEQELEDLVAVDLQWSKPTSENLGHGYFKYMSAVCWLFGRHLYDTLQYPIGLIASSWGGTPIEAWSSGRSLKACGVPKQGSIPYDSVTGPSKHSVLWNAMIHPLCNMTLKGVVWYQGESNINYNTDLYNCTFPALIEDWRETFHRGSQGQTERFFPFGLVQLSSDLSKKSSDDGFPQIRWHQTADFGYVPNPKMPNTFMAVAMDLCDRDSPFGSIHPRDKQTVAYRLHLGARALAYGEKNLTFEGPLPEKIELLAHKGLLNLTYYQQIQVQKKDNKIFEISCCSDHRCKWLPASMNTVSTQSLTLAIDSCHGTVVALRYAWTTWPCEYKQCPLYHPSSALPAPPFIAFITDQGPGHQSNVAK
Tn7 DDE FP – inhibitors of Tn7 peptide binding to fibrin DD(E), primary screen, biochemical, fluorescence polarization, human fibrin, Tn7 probe | 370,000 compounds, 0.13% hits | Fibrinogen beta chain (Homo sapiens), P02675 | FP displacement of FITC-Tn7 peptide from fibrin DD(E); 0% = median of compound wells per plate | inhibition, % at 8.3 µM | AID 720508, 2013;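 active = inhibition above the mean of compounds falling within the control limits plus 3 SD of them, cut at about 14% in these data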
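Test system – human fibrin DD(E) · Times – 10 min preincubation, 3 h with tracer, room temperature · Detection – fluorescence polarization of the labelled Tn7 tracer · Measure – percent inhibition normalized to high-control wells · Benchmarks – high control wells with 10 µM unlabelled Aha-Tn7 peptide (full inhibition) · Repeats – singlicate testing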
HTRA1 inhibitor – HTRA1 serine protease inhibitors, primary screen, biochemical, fluorescence polarization, HTS | recombinant HTRA1, FP-rhodamine activity-based probe | inhibition, % at 5.96 µM | 340,000 compounds, 0.5% hits | AID 504803, 2011; in the data active = inhibition above about 36%
TCR CD3 inh – inhibitors of human TCR-CD3 interaction, primary screen, biochemical, fluorescence, TAMRA-labeled TCR probe | 360,000 compounds, 0.37% hits | inhibition, % at 9.4 µM | T-cell receptor (TCR); in the data active = inhibition above about 19%;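 also: recombinant mutant TCR 2C K166C tagged with TAMRA read by polarization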
SIAE confirm – human SIAE inhibitors, retest, confirmation, biochemical, fluorescence polarization, FP-Rh probe, triplicate; AID 1117263, 2014; 2,300 compounds, 13% hits; shares compounds with SIAE inh; SIAE FP-Rh activity-based probe; inhibition, % at 9.66 µM;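 active = mean inhibition of the replicates above the hit cutoff set in the primary screen, cut at about 17% in these data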;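 also: inhibitors lower polarization as more probe stays unbound to SIAE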
Large screens that a line does not name were inactive (follow-up assays come after a bar, where shown).

C(=N\Nc1nc(Nc2ccccc2)nc(N2CCOCC2)n1)/c1c[nH]c2ccccc12	SIAE inh 19 (no result: HTRA1 inhibitor) | SIAE confirm 24
COc1ccc(-c2cc(-c3nnc(SCC(=O)Nc4ccccc4-c4ccccc4)n3N)[nH]n2)cc1	none (no result: HTRA1 inhibitor, TCR CD3 inh)
O=C(CCl)N1c2ccccc2OCC1c1ccccc1 (configuration not stated)	none
O=C(N/N=C1/CC2CCC1C2)c1cc2ccccc2cc1O (configuration not stated)	SIAE inh 19 | SIAE confirm inactive
CC1CN(S(=O)(=O)c2cccc(C(=O)N(Cc3nnc(-c4ccccc4Cl)o3)C3CC3)c2)CC(C)O1 (configuration not stated)	SIAE inh 17.4 | SIAE confirm inactive
COc1ccc(Oc2cn[nH]c2-c2ccc(O)cc2O)cc1	SIAE inh 19 | SIAE confirm inactive
CC(C)C1Nc2ccc(S(N)(=O)=O)cc2C2C=CCC21 (configuration not stated)	none
COc1cccc(NC(=O)Nc2c(-c3ccc(C(F)(F)F)cc3)nc3ncccn23)c1	none (no result: HTRA1 inhibitor, TCR CD3 inh)
O=C(CNc1ccc(F)cc1)N/N=C/c1c(O)ccc2ccccc12	none
CCCC(=O)NC(c1ccccc1OC)c1ccc2cccnc2c1O (configuration not stated)	none (no result: DDE Tn6 FP inh, mABHD4 FP, SIAE inh, Tn7 DDE FP, TCR CD3 inh)
COc1cccc(CO[C@H]2C=C[C@@H](c3ccccc3)O[C@@H]2CO)c1	none (no result: HTRA1 inhibitor, TCR CD3 inh)
C/C(=C\C(=O)c1ccccc1)Nc1ccc(N2CCOCC2)cc1	SIAE inh 18 | SIAE confirm inactive
O=C1[C@@H]2Cc3c([nH]c4ccccc34)CN2C(=O)CN1CCCO	SIAE inh 18 | SIAE confirm inactive
N#Cc1ccc(/C=C2\CC3(OC(=O)c4ccc(Cl)cc4)CCCN2C3)cc1 (configuration not stated)	none (no result: HTRA1 inhibitor, TCR CD3 inh)
CCOc1ccc2nc(NC(=O)Nc3cccs3)sc2c1	SIAE inh 34 | SIAE confirm inactive
Cc1ccc(NS(=O)(=O)c2ccccc2Cl)c2c1CC(C)(C)O2	none
CCCC(=O)N1CCC(O)(c2cccc(F)c2)CC1	SIAE inh 49 | SIAE confirm inactive
O=C1NCCC12C(=O)Nc1ccccc12 (configuration not stated)	none
CC(Sc1nc(-c2ccccc2)c(-c2ccccc2)[nH]1)C(=O)NCC1CCCO1 (configuration not stated)	SIAE inh 21 | SIAE confirm inactive
O=[N+]([O-])c1cccc(-c2csc(N/N=C/c3cccc(O)c3)n2)c1	SIAE inh 27 | SIAE confirm inactive
Cc1ccc(NCC(=O)c2ccccc2)cc1Cl	none
COc1ccc(NC(=O)Nc2cc(F)ccc2C)cc1	SIAE inh 20 | SIAE confirm inactive
COC(=O)C1CN(Cc2ccc(C)cc2)CCS(=O)(=O)N1Cc1cn(Cc2ccccc2)nn1 (configuration not stated)	none (no result: HTRA1 inhibitor, TCR CD3 inh)
Cc1c(C(=O)N2CCCCC2)c(S(=O)(=O)N(C)Cc2ccccc2)c(C)n1C	SIAE inh 23 | SIAE confirm inactive
O=C(O)CCCn1cc(NC(=O)c2cccc(F)c2)cn1	SIAE inh 20 | SIAE confirm inactive
Cc1ccc(-c2nnc(SCC(=O)Nc3ccc4c(c3)OCCO4)n2-c2ccc(Cl)cc2)cc1	none (no result: HTRA1 inhibitor, TCR CD3 inh)
NS(=O)(=O)c1ccc(N/N=C/C=C/c2ccccc2[N+](=O)[O-])cc1	SIAE inh 24 | SIAE confirm inactive
S=C(NCCCCN(Cc1ccc(Cl)cc1)c1ccc(Br)cn1)NCCCc1cnc[nH]1	SIAE inh 24 (no result: HTRA1 inhibitor) | SIAE confirm 28
O=C(NCCc1ccccc1)OCc1cn(Cc2ccccc2C(F)(F)F)nn1	none (no result: HTRA1 inhibitor, TCR CD3 inh)
Cc1ccc(Nc2nc(N/N=C/c3c[nH]c4ccccc34)nc(N3CCOCC3)n2)cc1	SIAE inh 28 | SIAE confirm inactive
CCOC(=O)[C@]12CCCC=C1N(CCCOC)C(=O)[C@@H]2CC(=O)N1CCN(C(=O)C2CC2)CC1	none (no result: HTRA1 inhibitor, TCR CD3 inh)
O=C(c1ccc(Cl)cc1[N+](=O)[O-])N1CCN(c2ccccn2)CC1	none
COc1ccc(NC(=O)Nc2nc(C(N)C3CCCCC3)cs2)cc1 (configuration not stated)	none (no result: HTRA1 inhibitor)
COc1ccc(NS(=O)(=O)c2cc(NC(=O)c3cccs3)ccc2N2CCCC2)cc1	SIAE inh 26 | SIAE confirm inactive
CCOC(=O)C(NC(=O)Nc1ncccn1)(Oc1ccccc1)C(F)(F)F (configuration not stated)	SIAE inh 24 | SIAE confirm inactive
COc1cc(-c2nc(-c3ccccc3)c(-c3ccc(F)cc3)[nH]2)cc2c1OCO2	none
Cc1cccc(S(=O)(=O)Nc2ccc(C)c3c2OC(C)(C)C3)c1	SIAE inh 24 | SIAE confirm inactive
COCCCNC(=O)C[C@H]1C[C@@]2(C(=O)OC)C(=C[C@H](COCc3ccccc3)O[C@@H]2C)N(Cc2ccc3c(c2)OCO3)C1=O	SIAE inh 29 (no result: HTRA1 inhibitor) | SIAE confirm inactive
O=C(OCc1cn(Cc2ccc(F)cc2)nn1)N1CCOCC1	none (no result: HTRA1 inhibitor, TCR CD3 inh)
O=C1[C@@H](CCc2ccccc2)[C@@H]2c3ccccc3C=NN2[C@@H]2c3ccccc3C=NN12	SIAE inh 18 (no result: HTRA1 inhibitor, TCR CD3 inh) | SIAE confirm inactive
Cc1ccccc1Cn1c(=N)n(CC(=O)c2ccco2)c2ccccc21	SIAE inh 22 | SIAE confirm inactive
Cc1nc(NS(=O)(=O)c2ccccc2)sc1NC(=O)Nc1ccc(Cl)cc1	SIAE inh 18 | SIAE confirm 27
COc1ccc(OC)c(Nc2nc(NCc3ccco3)c3ccccc3n2)c1	SIAE inh 18 | SIAE confirm inactive
COc1ccc(/C=N/NC(=O)c2cccnc2)cc1CN1CCCc2ccccc21	SIAE inh 22 | SIAE confirm 19
COc1ccc(-n2c(=S)[nH]c3cc(C(=O)NCc4ccccc4)ccc3c2=O)c(OC)c1	none
COc1ccc(Nc2ncnc3sc(-c4ccccc4)cc23)cc1OC	SIAE inh 23 | SIAE confirm inactive
S=C1NC2(CCCCC2)NN1c1ccccc1	none
O=C(Nc1nnc(-c2ccc(Br)cc2)o1)c1ccco1	none (no result: DDE Tn6 FP inh, mABHD4 FP, SIAE inh, Tn7 DDE FP, TCR CD3 inh)
O=C(NCc1ccc(Cl)cc1)c1cc2ccccn2n1	SIAE inh 54 | SIAE confirm inactive
COCCCNC(=O)/C(C#N)=C/c1ccc(F)cc1	SIAE inh 32.8 | SIAE confirm inactive
CCOc1ccc(NC(=O)CN(C)C(=O)c2c(C)nn(-c3ccccc3)c2Cl)cc1OCC	SIAE inh 19 | SIAE confirm inactive
COC[C@@H](OC(C)=O)[C@H]1OCc2ccccc2[C@@H]1/C=C/c1ccccc1	none (no result: HTRA1 inhibitor, TCR CD3 inh)

Screens (PubChem)
